Data on 8 compounds can be found in ChEMBL document CHEMBL1141534, “Synthesis of all stereoisomers of 3-hydroxypipecolic acid and 3-hydroxy-4,5-dehydropipecolic acid and their evaluation as glycosidase inhibitors” (Bioorg Med Chem Lett, 2008).

The target of test [1] is T1, Beta-glucuronidase (Bos taurus) (UniProt A3KMY8).
T1 sequence (whole entry): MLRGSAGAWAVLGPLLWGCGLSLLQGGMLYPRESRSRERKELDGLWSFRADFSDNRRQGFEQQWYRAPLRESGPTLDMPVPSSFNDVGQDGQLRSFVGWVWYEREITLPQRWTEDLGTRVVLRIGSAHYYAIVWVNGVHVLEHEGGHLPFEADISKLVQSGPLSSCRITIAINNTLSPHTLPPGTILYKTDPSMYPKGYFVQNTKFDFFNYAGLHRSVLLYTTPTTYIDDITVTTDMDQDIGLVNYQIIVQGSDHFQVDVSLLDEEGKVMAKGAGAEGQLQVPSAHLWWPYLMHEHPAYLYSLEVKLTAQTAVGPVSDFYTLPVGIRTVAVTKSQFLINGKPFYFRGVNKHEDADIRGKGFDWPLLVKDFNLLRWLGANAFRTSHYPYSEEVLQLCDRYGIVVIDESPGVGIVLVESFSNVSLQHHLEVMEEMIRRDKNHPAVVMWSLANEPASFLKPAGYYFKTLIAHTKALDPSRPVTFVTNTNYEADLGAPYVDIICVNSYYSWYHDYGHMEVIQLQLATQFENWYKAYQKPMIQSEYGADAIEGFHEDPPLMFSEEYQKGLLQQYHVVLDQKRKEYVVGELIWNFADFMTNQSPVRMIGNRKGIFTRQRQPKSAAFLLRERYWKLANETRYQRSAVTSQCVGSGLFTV
Briefly: Inhibition of bovine liver beta-glucuronidase. To be noted: concentration not given here. Also noted: concentration or dose not given beside the values. Summed up:
(§1)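 Enzyme activity was measured with the matching p-nitrophenyl glycoside as substrate at 10 mM, at each enzyme's optimum pH, with a suitable amount of enzyme per reaction. For line 4, the α-N-acetylgalactosaminidase came from chicken liver.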

In a further test the test system is Escherichia coli. Briefly: Inhibition of Escherichia coli beta-glucuronidase. To be noted: concentration not given here. Details: concentration or dose not given beside the values. Summed up:
as §1

The subject of test [2] is alpha-N-acetylgalactosaminidase (Gallus gallus). Description: Inhibition of chick liver alpha-N-acetylgalactosaminidase. Details: concentration or dose not given beside the values. The conditions noted are these: concentration not given here.
The species named for the next test is Bos taurus. Description: (§2) Inhibition of bovine kidney beta-N-acetylglucosaminidase. Details: concentration or dose not given beside the values. The conditions noted are these: concentration not given here. In a few lines:
as §1

The nature of test [3]: as §2. Details: species or system Bos taurus. Summed up:
as §1

Structures are written as SMILES.

In general, inhibition refers to how much of the control response was suppressed. `O=C(O)[C@@H]1NCCC[C@@H]1O`: the inhibition in test [1] worked out at 15%; with Escherichia coli, 23%; in test [2], 3.2%; in the test listed under Bos taurus, 47%.

Take `O=C(O)[C@H]1NCCC[C@H]1O`: the inhibition in test [1] was determined as 0.18%; in the test with Escherichia coli, 24%; in test [2], 2.5%; in the test listed under Bos taurus it was 20%.

As usually defined, the IC50 is the concentration that gives 50% inhibition. For `O=C(O)[C@H]1NCC=C[C@@H]1O`, the inhibition is 19% in test [1], 2% with Escherichia coli, 25% in test [2] and 58% in the test listed under Bos taurus. This compound also came in with an IC50 in test [3] of 720 µM.

`O=C(O)[C@@H]1NCC=C[C@@H]1O`: the inhibition in test [1] came out at 10%; in the test on Escherichia coli, 0.9%; in test [2], 1.3%; in the test filed under Bos taurus, 0.8%.

As for `O=C(O)[C@@H]1NCCC[C@H]1O`, the inhibition was 0.62% in test [1], 20% in the test with Escherichia coli, 1.3% in test [2] and 32% in the test listed under Bos taurus.

With `O=C(O)[C@H]1NCCC[C@@H]1O`, the inhibition was 0.89% in test [1], 31% with Escherichia coli, 5.2% in test [2] and 38% in the test filed under Bos taurus.

For the compound `O=C(O)[C@H]1NCC=C[C@H]1O`, the inhibition in test [1] turned out to be 8.6%; in the test on Escherichia coli it was 3.3%; in test [2] it was 0.2%; in the test filed under Bos taurus it was 7.3%.

Regarding `O=C(O)[C@@H]1NCC=C[C@H]1O`, the inhibition in test [1] was determined as 0.2%; in the test on Escherichia coli, 0.9%; in test [2], 3.2%; in the test listed under Bos taurus, 15%.
